Screening data from PubChem.
Rtt109 HAT inh: inhibitors of Candida albicans Rtt109/Vps75 histone acetyltransferase; Q5AAJ8; AID 540336; 330,000 tested, 0.16% active; purified Rtt109/Vps75, ThioGlo CoA-SH fluorescence, 4 h; inhibition, % at 34.9 µM;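 active = inhibition of at least 50% in every replicate; inconclusive = best replicate reaches 50% inhibition but some replicates fall short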
Target sequence (Q5AAJ8 whole entry, looked up): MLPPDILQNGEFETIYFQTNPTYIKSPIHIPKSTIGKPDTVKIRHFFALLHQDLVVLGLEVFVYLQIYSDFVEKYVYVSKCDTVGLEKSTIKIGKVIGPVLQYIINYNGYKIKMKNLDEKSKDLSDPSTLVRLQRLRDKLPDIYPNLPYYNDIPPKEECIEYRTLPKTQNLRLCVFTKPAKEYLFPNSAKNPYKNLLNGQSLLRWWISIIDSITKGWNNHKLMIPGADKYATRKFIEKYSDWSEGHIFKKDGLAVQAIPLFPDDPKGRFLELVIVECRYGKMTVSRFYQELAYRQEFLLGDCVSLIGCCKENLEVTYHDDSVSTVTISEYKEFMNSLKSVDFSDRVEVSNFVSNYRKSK
ERAP1 inh: blocks human ERAP1 aminopeptidase activity; Q9NZ08; recombinant ERAP1, Leu-AMC fluorescence, 60 min; inhibition, % at 10.7 µM; 340,000 tested, 0.15% active; AID 652197;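 active = mean replicate inhibition of at least 30%, or all replicates individually reaching that 30% level; inactive = mean below 30% and not every replicate reaching it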;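 also: 0% = neutral control wells and 100% = L-leucinethiol positive control wells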
S100A4 MyoIIA: S100A4-myosin IIA interaction inhibition. P26447. S100A4/TAMRA-MyoIIA peptide fluorescence polarization. 360,000 tested, 0.14% active. inhibition, % at 10.7 µM;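 active = mean inhibition of at least 70% across replicates, with every replicate also reaching that level; inconclusive = mean inhibition reaches 70% but some replicates fall short; inactive = mean inhibition below 70%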
Target sequence (P26447 whole entry, looked up): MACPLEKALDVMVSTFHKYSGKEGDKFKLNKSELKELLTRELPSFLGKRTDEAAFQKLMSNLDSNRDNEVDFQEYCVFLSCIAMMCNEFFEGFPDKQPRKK
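assay system = human S100A4 monomer with TAMRA-labelled myosin IIA peptide | also added = labelled myosin peptide probe, 5 nM | incubation = 5 min between mix addition and reading | control set = DMSO and TFP controls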
AF4-AF9 inh: blocks AF4 peptide binding to human AF9; AlphaScreen, biotin-AF4 peptide binding to FLAG-AF9; inhibition, % at 10 µM; 350,000 tested, 0.47% active;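 active = every replicate reaching a set inhibition limit, whatever the replicate mean, cut at about 25% in these data; inconclusive = mean inhibition reaches that limit but some replicates miss it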;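 also: 0% = plate neutral control median and 100% = total signal loss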
miR122 inh: miR-122 inhibition in Huh7 cells; activation (reporter increase), % at 12.5 µM; 340,000 tested, 0.3% active; Huh7 miR-122 Renilla luciferase sensor, 48 h; neutral wells = 0, positive control = 100;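 active = mean replicate activation score at least 90 and every replicate individually at or above 90; inconclusive = only one of the two criteria met; inactive = neither criterion met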;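 also: higher luciferase means less miR-122 activity so hits act as miR-122 inhibitors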
The depositor's hits bear a star; [ ] = dose if it differs, or a comment. An excerpt weighted towards active compounds, which were near 0.86% of everything screened.

For COc1ccc(CNC(=O)C2(c3ccc(Cl)cc3)CC2)cc1 the results were Rtt109 HAT inh 56* and miR122 inh 0.
`COc1ccc2c3c(n(C)c2c1)[C@@H](CO)N(C(C)=O)CC31CN(C(=O)C2CCOCC2)C1` gave ERAP1 inh -3, S100A4 MyoIIA -11 and AF4-AF9 inh -2.
For C[C@@H]1CN([C@@H](C)CO)S(=O)(=O)c2ccc(C#CC3(O)CCCC3)cc2O[C@@H]1CN(C)C(=O)Cc1ccncc1 the results were S100A4 MyoIIA -5 and AF4-AF9 inh -6.
Screening CO[C@@H]1CN(C)C(=O)c2ccc(NC(=O)Nc3c(C)noc3C)cc2OC[C@@H](C)N(C)C[C@H]1C returned ERAP1 inh 1, S100A4 MyoIIA -16, AF4-AF9 inh -3 and miR122 inh -13[16.7 µM].
`COc1ccc(CN2CC3(CCN(C(=O)Cc4ccncc4)CC3)c3c([nH]c4cc(OC)ccc34)[C@@H]2CO)cc1` gave ERAP1 inh -2, S100A4 MyoIIA 0 and AF4-AF9 inh -5.
`C[C@@H]1CN([C@H](C)CO)C(=O)CCCn2cc(nn2)CO[C@@H]1CN(C)C(=O)c1ccncc1` gave miR122 inh -3[16.7 µM].
Screening O=C(NCCCCNC(=O)C(F)(F)F)C(F)(F)F returned Rtt109 HAT inh 4, ERAP1 inh 8, S100A4 MyoIIA 3 and AF4-AF9 inh 25*.
CC1C(=NO)C(C)C(c2ccc(N(C)C)cc2)NC1c1ccc(N(C)C)cc1 (stereo unspecified) was read as Rtt109 HAT inh 0, ERAP1 inh 2, S100A4 MyoIIA -11, AF4-AF9 inh 43* and miR122 inh 2.
Screening O=C(C[C@@H]1CC[C@@H]2[C@H](COC[C@H](O)CN2S(=O)(=O)c2ccccc2)O1)N[C@@H]1CCN(Cc2ccccc2)C1 returned ERAP1 inh -2, S100A4 MyoIIA -3, AF4-AF9 inh 1 and miR122 inh 5[16.7 µM].
`CN(C1=C(N2CCOCC2)C(=O)c2ccccc2C1=O)c1ccccc1` gave Rtt109 HAT inh 5 and miR122 inh -3.
C[C@@H]1CN([C@@H](C)CO)C(=O)c2cc(N(C)C)ccc2O[C@H]1CN(C)Cc1ccc(-c2ccccc2)cc1 was read as ERAP1 inh -3, S100A4 MyoIIA -4, AF4-AF9 inh 34* and miR122 inh -1[16.7 µM].
For C=CCN=c1scc(-c2ccc(F)cc2)n1/N=C/c1ccccn1 the results were Rtt109 HAT inh -2, ERAP1 inh -1, S100A4 MyoIIA 0 and AF4-AF9 inh 10.
For C[C@@H]1CN([C@@H](C)CO)C(=O)c2cc(NS(=O)(=O)c3ccc(F)cc3)ccc2O[C@@H](C)CCCCO[C@H]1CN(C)C(=O)C1CCCCC1 the results were ERAP1 inh 3, S100A4 MyoIIA -30, AF4-AF9 inh 3 and miR122 inh 5[16.7 µM].
Screening CN(C)CC/C=C1\c2ccccc2COc2ccccc21 returned Rtt109 HAT inh 9, ERAP1 inh -2, S100A4 MyoIIA -3, AF4-AF9 inh 1 and miR122 inh -2.
Screening CCN1CCN(c2nc3c(C)cccn3c(=O)c2/C=C(\C#N)S(=O)(=O)c2ccc(Cl)cc2)CC1 returned Rtt109 HAT inh 13, ERAP1 inh 2, S100A4 MyoIIA -11 and AF4-AF9 inh 30*.
COC(=O)C(CC(C)C)Oc1ccc2c(C)cc(=O)oc2c1 (stereo unspecified) was read as miR122 inh 152*.
Screening CCc1nnc(NC(=O)CN2C(=O)NC3(CC(C)CC(C)(C)C3)C2=O)s1 (stereo unspecified) returned Rtt109 HAT inh 10, ERAP1 inh 1, S100A4 MyoIIA -1, AF4-AF9 inh 1 and miR122 inh 2.
For COc1ccccc1NC(=O)c1ccc2nc(-c3ccccc3)c(-c3ccccc3)nc2c1 the results were Rtt109 HAT inh 3 and miR122 inh -9.
Screening CCc1cccc2c(C(=O)CN3C(=O)NC4(CCCCC4)C3=O)c[nH]c12 returned Rtt109 HAT inh -2, ERAP1 inh -3, S100A4 MyoIIA 4, AF4-AF9 inh -3 and miR122 inh 115*.
C[C@@H]1CN([C@H](C)CO)C(=O)c2cccc(NC(=O)C3CC3)c2O[C@H]1CN(C)Cc1ccc(C(F)(F)F)cc1 was read as ERAP1 inh -2, S100A4 MyoIIA 0, AF4-AF9 inh 0 and miR122 inh 106*[16.7 µM].
CCOC(=O)c1c(C)oc2cc(Cl)c(O)c(CN(C)C)c12 was read as Rtt109 HAT inh -3, S100A4 MyoIIA -2, AF4-AF9 inh 4 and miR122 inh -3.
CCS(=O)(=O)NCC[C@H]1CC[C@H](NC(=O)Cc2ccccn2)[C@@H](CO)O1 was read as ERAP1 inh 1, S100A4 MyoIIA 5, AF4-AF9 inh -7 and miR122 inh -2[16.7 µM].
COc1cc(S(=O)(=O)n2nc(C)cc2C)c(OC)cc1Cl was read as Rtt109 HAT inh 65*, ERAP1 inh 10, S100A4 MyoIIA -4, AF4-AF9 inh -2 and miR122 inh 14.
Screening CC1(C)CC2(CC(c3ccccc3F)c3ccc(O)c(O)c3O2)NC(=S)N1 (stereo unspecified) returned Rtt109 HAT inh 175*, ERAP1 inh 2, S100A4 MyoIIA 3 and AF4-AF9 inh 17.
CCc1ccc(C2c3[nH]c4ccccc4c3CCN2C(=O)CNC(N)=O)cc1 (stereo unspecified) was read as Rtt109 HAT inh 0, ERAP1 inh -2, S100A4 MyoIIA 1 and AF4-AF9 inh 10.
Screening CCCNC(=O)N(C)C[C@H]1Oc2ncc(-c3ccncc3)cc2C(=O)N([C@@H](C)CO)C[C@H]1C returned ERAP1 inh -2, S100A4 MyoIIA 5, AF4-AF9 inh -5 and miR122 inh -8[16.7 µM].
`COc1ccc2c3c(n(C)c2c1)[C@@H](CO)N(CC1CC1)CC31CN(Cc2ccc(F)cc2)C1` gave ERAP1 inh 2, S100A4 MyoIIA -6 and AF4-AF9 inh 30*.
For Cc1cc(N/N=C/c2ccc(O)c(C)c2O)nc(-c2ccccc2O)n1 the results were Rtt109 HAT inh -11 and miR122 inh 101*.
COc1ccc(C#Cc2ccc([C@H]3[C@H]4CN(C(=O)Nc5ccccc5)CCCCN4[C@H]3CO)cc2)cc1 was read as ERAP1 inh 4, S100A4 MyoIIA 119*, AF4-AF9 inh -8 and miR122 inh 42[16.7 µM].
`C[C@H]1CN([C@@H](C)CO)C(=O)c2cc(NC(=O)NC3CCCCC3)ccc2O[C@@H]1CN(C)Cc1ccc(C(=O)O)cc1` gave ERAP1 inh 1, S100A4 MyoIIA 96*, AF4-AF9 inh -3 and miR122 inh -4[16.7 µM].
Screening CCOc1ccc(-n2nnnc2SCC(=O)Nc2cccc(O)c2)cc1 returned Rtt109 HAT inh 6, ERAP1 inh 1, S100A4 MyoIIA 0, AF4-AF9 inh 28* and miR122 inh -3.
`CCN(CC)c1ccc(C2C(C(=O)OCCOC)=C(C)NC3=C2C(=O)CC(C)(C)C3)cc1` (stereo unspecified) gave Rtt109 HAT inh -9 and miR122 inh 95*.
